In ChEMBL document CHEMBL4513216, “Probing the Open Global Health Chemical Diversity Library for Multistage-Active Starting Points for Next-Generation Antimalarials” (ACS Infect Dis, 2020):

Test: Toxicity liver stage against HepG2, at 10uM
Type: cell-based
Design: test concentration 10 uM, cell line HepG2-A16-CD81EGFP
Conditions: human, HepG2-A16-CD81EGFP cells; read-out: INHIBITION
Summary of the method: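 Uninfected HepG2-A16-CD81EGFP cells, 3 × 10^3 per well, 1536-well, plated on prespotted compound at 10 μM final, parasite-free screening media added to match infected plates; puromycin 10 μM positive, DMSO 0.5% negative; run in parallel with 48 h PbLuc assay at 37 °C, 5% CO2; viability by CellTiter-Glo luminescence, normalized to controls.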

Compound | cytotoxicity at 10 µM [%]
CN(C)C(=O)C1CCN(C(=O)c2c[nH]c3cc(Cl)ccc23)CC1 | -0.983
Cc1ccc(C(CNCc2ccncc2)N2CCOCC2)s1 (configuration not stated) | -14.6
CCNC(=O)NC(=O)CSC(C)c1ccccc1F (configuration not stated) | 15.6
Cc1cccc(OCCC(=O)N(C)CCC#N)c1C | 0.666
CC(C)(C(=O)NCC1CC1)c1ccccc1F | -5.47
Cc1nc(CN2C[C@@H]3CN(C(=O)c4cnccn4)C[C@@H]3C2=O)cs1 | -74.5
Cc1nc2c(c(NCC(O)c3ccccc3Cl)n1)CCNCC2 (configuration not stated) | -2.88
CNS(=O)(=O)CCN1CC(c2ccccc2)(c2ccccc2)CCC1=O | -7.91
COc1ncc(CN2CCOC(Cc3cccc4ccccc34)C2)cn1 (configuration not stated) | -3.94
COC(=O)CNC(=O)c1ccc(OC2CCN(S(C)(=O)=O)CC2)c(Cl)c1 | -4.52
c1ccc(CCc2n[nH]c(C3CCC3)n2)cc1 | -3.58
CC(C)c1ccc(C#N)c(N2CC(C)(C)[C@@](C)(O)C2)n1 | 2.71
CC(C)CN1CC2(CCN(C(=O)c3cnccn3)CC2)CC1=O | 2.46
Cc1ccsc1[C@@H]1CCN(C(=O)CCc2n[nH]c(C)c2C)C[C@H]1O | 7.04
Cc1cc(C)c(C(=O)N2CCn3nc(C(=O)NCCN(C)C)cc3C2)[nH]1 | -0.53
Cn1nnnc1SCCNC(=O)C1CCN(C(=O)C2CCCC2)CC1 | -11.8
Cc1ccsc1CCNC(=O)CCC1CCCCN1C (configuration not stated) | -3.13
CC(C)(CNC1CCCN(Cc2ccccc2F)C1)CN1CCOCC1 (configuration not stated) | 6.21
COCC(=O)N1C[C@H]2CNC[C@@]2(C(=O)NCc2c(C)noc2C)C1 | 0.753

Compound | cytotoxicity at 10 µM [%]
O=S(=O)(NCCNc1ccc(-n2cccn2)nn1)c1ccccc1 | -8.55
Cc1ncsc1C(=O)N1CCc2[nH]nc(-c3ccc4c(c3)OCO4)c2C1 | -141
COc1ccc(C(=O)N2CCN(C(=O)c3csc(C(C)C)n3)CC2)cc1 | -10.4
CCc1nc(C)sc1CN1CC[C@](O)(CC)[C@H](O)C1 | -5.61
Nc1cc(C(=O)NC2CCCN(CCCc3ccccc3)C2)ccn1 (configuration not stated) | 8.01
Cc1cc(N2CCCCCC2)n2nc(C)c(C)c2n1 | -6.23
c1cc(CCN2CCN(c3ccc4nncn4n3)CC2)ccn1 | 4.76
Cn1cnnc1C1CCCN(C(=O)NCCn2ccnc2)C1 (configuration not stated) | -2.74
Cc1ccccc1C1(C(=O)NCCN2CCOCC2)CCOCC1 | -3.07
O=C(c1ccc2c(c1)CCO2)N1CCN(c2cnccn2)CC1 | -14.4
CCC(C)(C)NC(=O)Cn1nc(C)nc1-c1ccccc1 | -15.4
CC(C)Cc1noc(CN2CCCC2c2noc(C3CC3)n2)n1 (configuration not stated) | -12.9
O=C(CCn1cncn1)N1CCCC1c1noc(C2CC2)n1 (configuration not stated) | -23.3
O=C(NCCn1ccnc1)N1CCN(Cc2cccnc2)CC1 | -4.64
Fc1cccc(-n2ccc(CN3CCCC3Cn3cccn3)n2)c1 (configuration not stated) | -13.1
Cc1cccc(C(=O)N2CCCN(Cc3cscn3)CC2)c1 | -18.1
COc1c(CNCc2ccc(S(C)(=O)=O)cc2)c(C)nn1C | -8.27
CCc1n[nH]c(C2CN(C(=O)c3ccnc(N(C)C)c3)CCO2)n1 (configuration not stated) | 6.66
COc1ccc(CCC(=O)N2CCCCC2Cn2cccn2)cc1F (configuration not stated) | -8.7

Compound | cytotoxicity at 10 µM [%]
Cc1nc(CN2CCCC(N(C)Cc3nc(C)c(C)o3)C2)no1 (configuration not stated) | -6.6
Cc1ccccc1-c1noc(CN2CC(n3cccn3)C2)n1 | -4.21
CC(=O)Nc1nc(C(=O)NC(C)c2ccc(F)c(F)c2)cs1 (configuration not stated) | -5.39
Cn1cnnc1C1CCCN(C(=O)NCc2ccccc2)C1 (configuration not stated) | -14
Cc1ccc(-c2nc(CN3CCn4c(C)nnc4C3)cs2)o1 | -19.2
O=C(CCNC(=O)c1ccoc1)NCc1ccccc1F | 1.76
COc1ccc(CNCC(C)Oc2ccccn2)cc1Br (configuration not stated) | -10.2
CCOc1ccc(CNCCCn2ccnc2)cc1Cl | -9.51
Cc1ccc(CN2CCC3(CC2)C(=O)N(CC(C)C)CCN3C)s1 | -3.63
CC(=O)N1CCC[C@@H](NCc2cccc(F)c2)[C@@H]1c1ccc(C)s1 | -24.2
N#Cc1ccc(CNCC2(c3ccccc3)CCOCC2)cc1 | 8.78
Cc1cccc(CN2C[C@@H]3CN(C(=O)NC(C)C)C[C@@H]3C2=O)n1 | 2.91
CCn1ncc2c1C(COC)N(C(=O)c1ccc3c(c1)OCO3)CC2 (configuration not stated) | 8.1
CC(=O)N1CCC2(CC1)CN(CC(C)C)CC21CCNC1=O (configuration not stated) | -1.07
NC(=O)COc1ccc(CNCc2ccc(F)c(F)c2)cc1 | -15.2
Fc1cnccc1CN1CCC2(CCN2c2ncccn2)C1 (configuration not stated) | -111
COc1ccc(CN2CC[C@H]3[C@H]2CC(=O)N3Cc2cccc(C)n2)cc1 | 1.2
COc1ncccc1CN1C[C@@H]2COC[C@]2(COc2ccccn2)C1 | -3.87
Nc1ccnc(N2C[C@H]3CC[C@@H](C2)N(CC2CCC2)C3=O)n1 | -0.253
